Measured values taken from ChEMBL document CHEMBL4229344 (Eur J Med Chem, 2018).

Key:
[1] = molecular target: Calcium/calmodulin-dependent protein kinase type II subunit gamma (Homo sapiens) (UniProt Q13555); assay: Binding affinity to wild-type human partial length CAMK2G (R9 to A303 residues) expressed in bacterial expression system assessed as residual binding level at 1 uM by Kinomescan method relative to control
[2] = molecular target: Peripheral plasma membrane protein CASK (Homo sapiens) (UniProt O14936); assay: Binding affinity to wild-type human partial length CASK (M1 to H315 residues) expressed in mammalian expression system assessed as residual binding level at 1 uM by Kinomescan method relative to control
How it was run: (§1)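 Kinome-wide competition binding screen against a panel of 468 purified kinases/mutants, with the test compound at a single concentration of 1 μM. Read-out is the relative binding activity of each kinase in the presence of compound.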

[3] = molecular target: Casein kinase I isoform gamma-3 (Homo sapiens) (UniProt Q9Y6M4); assay: Binding affinity to wild-type human full length CSNK1G3 (M1 to K447 residues) expressed in bacterial expression system assessed as residual binding level at 1 uM by Kinomescan method relative to control
How it was run: (§2)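 KINOMEscan competition binding against 468 purified kinases/mutants, test compound at 1 µM; residual binding relative to control.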

[4] = molecular target: Discoidin domain-containing receptor 2 (Homo sapiens) (UniProt Q16832); assay: Binding affinity to wild-type human partial length DDR2 (V555 to E855 residues) expressed in mammalian expression system assessed as residual binding level at 1 uM by Kinomescan method relative to control; how it was run: as §1
[5] = tested on: Epidermal growth factor receptor (Homo sapiens), P00533 [UNDEFINED MUTATION]; assay: Binding affinity to human partial length EGFR L747-E749del/A750P mutant expressed in bacterial expression system assessed as residual binding level at 1 uM by Kinomescan method relative to control
How it was run: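 Kinome-wide single-concentration binding screen (KINOMEscan) at 1 μM against a panel of 468 purified kinases and mutants. Read-out is relative binding of each kinase compared with control. Selectivity across the panel was summarised as an S(10) score.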

[6] = molecular target: Mitogen-activated protein kinase 7 (Homo sapiens) (UniProt Q13164); assay: Binding affinity to wild-type human partial length ERK5 (M1 to A409 residues) expressed in bacterial expression system assessed as residual binding level at 1 uM by Kinomescan method relative to control; how it was run: as §1
Mitogen-activated protein kinase 7 (Homo sapiens), sequence (Q13164 2-816 limits assumed): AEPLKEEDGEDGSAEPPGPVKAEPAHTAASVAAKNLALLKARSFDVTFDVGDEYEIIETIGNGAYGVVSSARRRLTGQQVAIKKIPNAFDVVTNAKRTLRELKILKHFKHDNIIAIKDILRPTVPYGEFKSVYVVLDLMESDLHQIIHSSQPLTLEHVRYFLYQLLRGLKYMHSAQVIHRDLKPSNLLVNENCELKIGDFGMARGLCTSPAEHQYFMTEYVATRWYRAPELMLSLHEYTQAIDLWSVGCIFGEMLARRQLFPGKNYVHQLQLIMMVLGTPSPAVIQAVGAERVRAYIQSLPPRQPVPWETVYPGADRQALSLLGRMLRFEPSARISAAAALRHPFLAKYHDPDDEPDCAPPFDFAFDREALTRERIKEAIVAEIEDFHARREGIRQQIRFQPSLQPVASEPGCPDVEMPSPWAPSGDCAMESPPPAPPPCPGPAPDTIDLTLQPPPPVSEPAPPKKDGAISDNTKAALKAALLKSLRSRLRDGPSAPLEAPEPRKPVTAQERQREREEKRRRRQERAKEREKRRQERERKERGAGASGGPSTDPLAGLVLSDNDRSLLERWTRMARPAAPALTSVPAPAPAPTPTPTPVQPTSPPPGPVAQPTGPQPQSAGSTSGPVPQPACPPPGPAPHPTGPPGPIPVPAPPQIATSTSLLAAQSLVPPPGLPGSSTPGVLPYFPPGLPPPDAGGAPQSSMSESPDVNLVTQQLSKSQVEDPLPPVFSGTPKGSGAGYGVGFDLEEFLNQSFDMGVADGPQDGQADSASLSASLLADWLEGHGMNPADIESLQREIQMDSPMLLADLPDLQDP

[7] = molecular target: Glycogen synthase kinase-3 beta (Homo sapiens) (UniProt P49841); assay: Binding affinity to wild-type human full length GSK3B (M1 to T433 residues) expressed in mammalian expression system assessed as residual binding level at 1 uM by Kinomescan method relative to control; how it was run: as §2
[8] = molecular target: Hormonally up-regulated neu tumor-associated kinase (Homo sapiens) (UniProt P57058); assay: Binding affinity to wild-type human partial length HUNK (A31 to K354 residues) expressed in bacterial expression system assessed as residual binding level at 1 uM by Kinomescan method relative to control
[9] = molecular target: Mitogen-activated protein kinase kinase kinase 4 (Homo sapiens) (UniProt Q9Y6R4); assay: Binding affinity to wild-type human partial length MAP3K4 (G1319 to E1608 residues) expressed in bacterial expression system assessed as residual binding level at 1 uM by Kinomescan method relative to control
Mitogen-activated protein kinase kinase kinase 4 (Homo sapiens), sequence (Q9Y6R4 whole entry, the tested form may be a part): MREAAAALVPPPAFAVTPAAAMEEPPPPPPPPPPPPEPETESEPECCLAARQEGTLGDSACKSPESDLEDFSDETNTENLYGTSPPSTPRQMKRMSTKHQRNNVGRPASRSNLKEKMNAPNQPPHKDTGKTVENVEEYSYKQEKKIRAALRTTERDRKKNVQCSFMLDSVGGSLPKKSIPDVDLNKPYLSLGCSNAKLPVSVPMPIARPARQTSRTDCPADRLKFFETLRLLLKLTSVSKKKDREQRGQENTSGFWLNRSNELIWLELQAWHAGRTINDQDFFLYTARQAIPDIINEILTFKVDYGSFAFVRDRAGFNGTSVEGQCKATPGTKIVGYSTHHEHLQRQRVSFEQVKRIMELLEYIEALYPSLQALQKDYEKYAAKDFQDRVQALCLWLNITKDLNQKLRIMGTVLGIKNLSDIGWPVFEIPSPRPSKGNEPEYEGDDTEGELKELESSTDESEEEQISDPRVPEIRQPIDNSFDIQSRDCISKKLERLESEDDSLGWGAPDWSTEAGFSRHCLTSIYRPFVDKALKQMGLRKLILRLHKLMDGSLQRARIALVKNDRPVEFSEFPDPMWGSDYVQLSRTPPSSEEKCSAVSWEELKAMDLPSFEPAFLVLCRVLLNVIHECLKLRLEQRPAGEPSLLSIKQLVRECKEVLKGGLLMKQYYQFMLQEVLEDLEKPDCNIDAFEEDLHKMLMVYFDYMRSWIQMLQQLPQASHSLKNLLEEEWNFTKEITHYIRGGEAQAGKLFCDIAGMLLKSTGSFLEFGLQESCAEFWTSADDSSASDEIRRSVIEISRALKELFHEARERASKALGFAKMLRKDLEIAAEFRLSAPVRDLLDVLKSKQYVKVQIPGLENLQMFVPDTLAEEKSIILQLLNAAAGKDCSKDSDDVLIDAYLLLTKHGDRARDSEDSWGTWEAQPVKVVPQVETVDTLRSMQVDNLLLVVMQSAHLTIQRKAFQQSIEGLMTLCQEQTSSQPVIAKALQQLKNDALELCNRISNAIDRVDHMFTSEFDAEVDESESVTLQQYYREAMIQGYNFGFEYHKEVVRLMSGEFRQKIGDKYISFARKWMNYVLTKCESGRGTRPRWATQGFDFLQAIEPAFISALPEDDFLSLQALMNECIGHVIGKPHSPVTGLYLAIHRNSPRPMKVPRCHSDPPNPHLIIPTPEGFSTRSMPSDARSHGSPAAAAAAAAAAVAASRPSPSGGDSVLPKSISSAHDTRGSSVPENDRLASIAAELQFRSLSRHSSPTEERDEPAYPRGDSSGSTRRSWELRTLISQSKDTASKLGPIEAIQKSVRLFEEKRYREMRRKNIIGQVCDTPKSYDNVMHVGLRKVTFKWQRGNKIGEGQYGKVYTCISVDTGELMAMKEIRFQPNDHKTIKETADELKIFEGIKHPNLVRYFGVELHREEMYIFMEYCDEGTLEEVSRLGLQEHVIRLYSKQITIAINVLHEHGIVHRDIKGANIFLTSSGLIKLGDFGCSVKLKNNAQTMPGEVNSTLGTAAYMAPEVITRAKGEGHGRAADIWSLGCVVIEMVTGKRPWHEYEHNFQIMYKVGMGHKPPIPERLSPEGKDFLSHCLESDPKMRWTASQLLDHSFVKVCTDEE

[10] = molecular target: MAP/microtubule affinity-regulating kinase 3 (Homo sapiens) (UniProt P27448); assay: Binding affinity to wild-type human full length MARK3 (M1 to L729 residues) expressed in bacterial expression system assessed as residual binding level at 1 uM by Kinomescan method relative to control; how it was run: as §2
[11] = molecular target: Maternal embryonic leucine zipper kinase (Homo sapiens) (UniProt Q14680); assay: Binding affinity to wild-type human full length MELK (M1 to V651 residues) expressed in bacterial expression system assessed as residual binding level at 1 uM by Kinomescan method relative to control; how it was run: as §2
Maternal embryonic leucine zipper kinase (Homo sapiens), sequence (Q14680 whole entry, looked up, the tested form may be a part): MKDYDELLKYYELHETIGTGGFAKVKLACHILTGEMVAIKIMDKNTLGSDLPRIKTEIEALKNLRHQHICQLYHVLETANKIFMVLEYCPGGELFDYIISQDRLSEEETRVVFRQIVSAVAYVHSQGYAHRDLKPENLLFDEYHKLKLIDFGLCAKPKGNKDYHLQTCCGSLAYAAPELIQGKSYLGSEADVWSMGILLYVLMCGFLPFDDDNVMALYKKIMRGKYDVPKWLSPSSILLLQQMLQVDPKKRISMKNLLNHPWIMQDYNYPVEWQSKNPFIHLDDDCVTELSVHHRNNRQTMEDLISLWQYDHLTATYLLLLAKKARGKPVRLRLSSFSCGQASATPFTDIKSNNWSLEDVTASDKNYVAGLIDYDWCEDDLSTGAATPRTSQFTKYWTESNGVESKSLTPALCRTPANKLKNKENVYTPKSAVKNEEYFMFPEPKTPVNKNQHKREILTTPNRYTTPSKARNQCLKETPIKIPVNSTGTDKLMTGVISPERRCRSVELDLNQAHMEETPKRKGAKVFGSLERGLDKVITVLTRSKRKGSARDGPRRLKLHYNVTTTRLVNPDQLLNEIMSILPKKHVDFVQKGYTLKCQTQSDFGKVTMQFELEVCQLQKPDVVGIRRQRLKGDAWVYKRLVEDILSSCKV

[12] = molecular target: Myosin light chain kinase (Homo sapiens) (UniProt Q32MK0); assay: Binding affinity to wild-type human partial length MLCK (D488 to K800 residues) expressed in bacterial expression system assessed as residual binding level at 1 uM by Kinomescan method relative to control; how it was run: as §1
[13] = molecular target: Cyclin-dependent kinase 2 homolog (Plasmodium falciparum (isolate 3D7)) (UniProt P61075); assay: Binding affinity to wild-type Plasmodium falciparum 3D7 full length PK5 (M1 to N288 residues) expressed in mammalian expression system assessed as residual binding level at 1 uM by Kinomescan method relative to control
How it was run: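 Single-concentration (1 μM) competition-binding screen run by KINOMEscan against a panel of 468 purified kinases and mutants. The read-out is the relative binding activity of the test compound to each kinase.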

[14] = molecular target: Phosphatidylinositol 4-phosphate 5-kinase type-1 alpha (Homo sapiens) (UniProt Q99755); assay: Binding affinity to wild-type human full length PIP5K1A (M1 to H562 residues) expressed in bacterial expression system assessed as residual binding level at 1 uM by Kinomescan method relative to control
How it was run: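 Single-concentration KINOMEscan (DiscoverX) binding screen at 1 μM against a panel of 468 purified kinases and mutants. The read-out is binding relative to control.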

[15] = molecular target: Serine/threonine-protein kinase RIO3 (Homo sapiens) (UniProt O14730); assay: Binding affinity to wild-type human full length RIOK3 (M1 to E519 residues) expressed in bacterial expression system assessed as residual binding level at 1 uM by Kinomescan method relative to control; how it was run: as §2
Serine/threonine-protein kinase RIO3 (Homo sapiens), sequence (O14730 whole entry, the tested form may be a part): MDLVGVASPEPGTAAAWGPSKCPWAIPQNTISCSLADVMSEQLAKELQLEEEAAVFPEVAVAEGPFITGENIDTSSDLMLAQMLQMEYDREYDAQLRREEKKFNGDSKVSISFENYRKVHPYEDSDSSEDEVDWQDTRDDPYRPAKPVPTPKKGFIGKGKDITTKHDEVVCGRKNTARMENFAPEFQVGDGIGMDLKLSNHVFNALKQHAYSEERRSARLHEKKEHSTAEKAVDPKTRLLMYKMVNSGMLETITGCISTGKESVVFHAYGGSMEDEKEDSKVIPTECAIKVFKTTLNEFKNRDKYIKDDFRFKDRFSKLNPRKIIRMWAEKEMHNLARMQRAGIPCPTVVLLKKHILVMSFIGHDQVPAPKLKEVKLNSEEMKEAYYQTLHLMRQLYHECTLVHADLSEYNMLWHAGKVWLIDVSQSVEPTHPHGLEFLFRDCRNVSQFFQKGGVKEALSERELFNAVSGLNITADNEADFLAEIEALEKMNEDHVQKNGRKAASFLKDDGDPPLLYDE

[16] = molecular target: Rho-associated protein kinase 1 (Homo sapiens) (UniProt Q13464); assay: Binding affinity to wild-type human partial length ROCK1 (M1 to R415 residues) expressed in mammalian expression system assessed as residual binding level at 1 uM by Kinomescan method relative to control
Rho-associated protein kinase 1 (Homo sapiens), sequence (Q13464 2-1354 limits assumed): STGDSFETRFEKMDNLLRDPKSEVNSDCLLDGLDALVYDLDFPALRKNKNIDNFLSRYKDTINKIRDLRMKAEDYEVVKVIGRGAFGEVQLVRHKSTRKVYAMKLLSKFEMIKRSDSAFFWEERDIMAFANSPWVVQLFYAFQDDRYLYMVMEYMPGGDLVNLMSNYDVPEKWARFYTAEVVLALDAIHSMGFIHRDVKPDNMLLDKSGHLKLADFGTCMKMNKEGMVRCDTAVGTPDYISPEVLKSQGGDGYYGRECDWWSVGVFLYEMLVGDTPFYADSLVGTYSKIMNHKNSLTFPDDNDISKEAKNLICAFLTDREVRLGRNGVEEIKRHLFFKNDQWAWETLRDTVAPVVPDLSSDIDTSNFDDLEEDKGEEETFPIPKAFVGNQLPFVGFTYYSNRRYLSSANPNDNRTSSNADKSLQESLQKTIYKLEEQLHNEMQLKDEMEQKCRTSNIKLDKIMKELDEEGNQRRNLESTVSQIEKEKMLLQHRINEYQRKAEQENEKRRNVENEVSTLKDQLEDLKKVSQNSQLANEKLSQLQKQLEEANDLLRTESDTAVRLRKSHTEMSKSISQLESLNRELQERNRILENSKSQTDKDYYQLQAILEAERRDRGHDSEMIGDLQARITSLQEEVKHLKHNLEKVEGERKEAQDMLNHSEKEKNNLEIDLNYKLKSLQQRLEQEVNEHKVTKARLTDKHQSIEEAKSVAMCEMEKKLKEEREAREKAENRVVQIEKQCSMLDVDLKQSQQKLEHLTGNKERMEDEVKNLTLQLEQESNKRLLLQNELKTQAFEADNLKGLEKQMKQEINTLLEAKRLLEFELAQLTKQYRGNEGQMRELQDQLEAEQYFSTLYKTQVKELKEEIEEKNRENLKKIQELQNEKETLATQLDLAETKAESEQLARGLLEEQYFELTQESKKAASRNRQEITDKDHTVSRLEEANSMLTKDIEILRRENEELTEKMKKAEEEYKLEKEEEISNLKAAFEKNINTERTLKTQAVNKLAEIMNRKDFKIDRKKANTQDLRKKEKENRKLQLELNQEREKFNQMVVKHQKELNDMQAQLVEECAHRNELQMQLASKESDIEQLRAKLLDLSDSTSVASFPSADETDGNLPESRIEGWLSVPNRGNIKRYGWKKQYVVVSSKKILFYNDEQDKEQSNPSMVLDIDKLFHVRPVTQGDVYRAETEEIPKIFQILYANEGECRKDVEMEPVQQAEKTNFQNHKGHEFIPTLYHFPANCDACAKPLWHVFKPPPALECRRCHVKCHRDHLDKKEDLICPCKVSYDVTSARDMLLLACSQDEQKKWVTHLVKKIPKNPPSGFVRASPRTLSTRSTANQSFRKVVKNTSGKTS

[17] = molecular target: Serine/threonine-protein kinase Sgk1 (Homo sapiens) (UniProt O00141); assay: Binding affinity to wild-type human partial length SGK (I60 to L431 residues) expressed in mammalian expression system assessed as residual binding level at 1 uM by Kinomescan method relative to control
[18] = molecular target: Tyrosine-protein kinase Tec (Homo sapiens) (UniProt P42680); assay: Binding affinity to wild-type human partial length TEC (L341 to D620 residues) expressed in bacterial expression system assessed as residual binding level at 1 uM by Kinomescan method relative to control
[19] = molecular target: Non-receptor tyrosine-protein kinase TYK2 (Homo sapiens) (UniProt P29597); assay: Binding affinity to wild-type human partial length TYK2 JH1 catalytic domain (V877 to C1187 residues) expressed in mammalian expression system assessed as residual binding level at 1 uM by Kinomescan method relative to control
[20] = molecular target: Serine/threonine-protein kinase ULK2 (Homo sapiens) (UniProt Q8IYT8); assay: Binding affinity to wild-type human partial length ULK2 (M1 to S301 residues) expressed in mammalian expression system assessed as residual binding level at 1 uM by Kinomescan method relative to control
How it was run: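 KINOMEscan competition binding against a panel of 468 purified kinases/mutants, compound tested at 1 μM; readout is relative binding activity versus control.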

[21] = tested on: Mus musculus; assay: Toxicity in NOD-SCID mouse engrafted with human EOL-1 cells assessed as change in body weight at 30 mg/kg/day, ip administered 3 weeks post cell inoculation; format: organism-based; conditions: in vivo, 504 h

Question: Which results are given for `Cc1ccc(NC(=O)c2ccc(CN(CCN(C)C)C(=O)c3cccnc3)cc2)cc1Nc1nccc(-c2cccnc2)n1`?
Answer: Activity [1]: 93%; Activity [2]: 87%; Activity [3]: 92%; Activity [4]: 33%; Activity [5]: 77%; Activity [6]: 84%; Activity [7]: 87%; Activity [8]: 90%; Activity [9]: 90%; Activity [10]: 80%; Activity [11]: 84%; Activity [12]: 80%; Activity [13]: 100%; Activity [14]: 100%; Activity [15]: 69%; Activity [16]: 100%; Activity [17]: 100%; Activity [18]: 100%; Activity [19]: 100%; Activity [20]: 84%; Activity [21]: Non-Toxic
